In ChEMBL document CHEMBL5329220, “Discovery of pyrazolopyrimidines that selectively inhibit CSF-1R kinase by iterative design, synthesis and screening against glioblastoma cells” (RSC Med Chem, 2023):
The source made the active and inactive calls. The calls are words filed in the database; no cut-off is given here.

Key:
E21 [1] = assay: Antiproliferative activity against human E21 cells assessed as reduction in cell survival incubated for 72 hrs by Hoechst staining based nuclei count assay
T98 [2] = assay: Antiproliferative activity against human T98 cells assessed as reduction in cell viability incubated for 5 days by PrestoBlue reagent based fluorescence assay; assay type: functional; conditions: T98, 120 h
Method in brief: (§1)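 Cells seeded in DMEM/10% FBS/2 mM L-glutamine (U87 1×10^3, T98 5×10^2 per well), allowed 48 h at 37 °C, then given fresh medium plus compound from 20× intermediate stocks; untreated wells had 0.1% v/v DMSO. After 5 d, PrestoBlue reading (ex 540, em 590 nm, 60–90 min). EC50 from 4-parameter logistic fit of values normalised to untreated cells, bottom fixed at zero.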

U-87 MG [3] = assay: Antiproliferative activity against human U87 cells assessed as reduction in cell viability incubated for 5 days by PrestoBlue reagent based fluorescence assay; assay type: functional, U-87MG ATCC; conditions: 120 h
Method in brief: as §1

T98 [4] = assay: Antiproliferative activity against human T98 cells assessed as reduction in cell viability at 3 to 30 uM incubated for 5 days by PrestoBlue reagent based fluorescence assay; assay type: functional; conditions: dose 3-30 µM, time 5.0 day
Method in brief: (§2)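 U87 (1×10^3/well) and T98 (5×10^2/well) cells in DMEM with 10% FBS and 2 mM L-glutamine, grown 48 h at 37 °C, 5% CO2, then medium replaced. Compounds added from 20× intermediate dilutions at 3, 10 and 30 μM for 5 d, in triplicate; DMSO 0.1% v/v control. PrestoBlue 60–90 min, fluorescence ex 540/em 590 nm. Normalised to untreated cells; 4-parameter logistic fit, minimum constrained to zero.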

U-87 MG [5] = assay: Antiproliferative activity against human U87 cells assessed as reduction in cell viability incubated at 3 to 30 uM for 5 days by PrestoBlue reagent based fluorescence assay; assay type: functional; conditions: U-87MG ATCC, dose 3-30 µM, time 5.0 day
Method in brief: as §2

E57 [6] = assay: Antiproliferative activity against human E57 cells assessed as reduction in cell viability at 0.01 to 10 uM incubated for 72 hrs by Hoechst staining based nuclei count assay; conditions: dose 0.01-10 µM
E57 [7] = assay: Antiproliferative activity against human E57 cells assessed as phenotypic change at 1 to 2.5 uM incubated for 72 hrs in presence of INK128 by Hoechst 33342/ Alexa Fluor 488 staining based PCA analysis; conditions: dose 1-2.5 µM
E21 [8] = assay: Antiproliferative activity against human E21 cells assessed as reduction in cell viability at 0.01 to 10 uM incubated for 72 hrs by Hoechst staining based nuclei count assay; conditions: dose 0.01-10 µM
E31 = assay: Antiproliferative activity against human E31 cells assessed as phenotypic change at 1 to 5 uM incubated for 72 hrs in presence of INK128 by Hoechst 33342/ Alexa Fluor 488 staining based PCA analysis; assay type: functional, cell-based; conditions: dose 1-5 µM
Method in brief: (§3)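 Patient-derived glioma stem cells kept in laminin-coated DMEM/F12 with FGF, EGF, B27 and N2, plated at 500–1500 cells/well on laminin (10 μg mL−1). After overnight attachment, dosed in triplicate with 0.1% DMSO final, 72 h at 37 °C. Live MitoTracker DeepRed (final 300 nM, 30 min), formaldehyde fixation (final 4%), Cell Painting staining and imaging, CellProfiler features, PCA of phenotypic profiles.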

E21 [9] = assay: Antiproliferative activity against human E21 cells assessed as phenotypic change at 1 to 5 uM incubated for 72 hrs in presence of INK128 by Hoechst 33342/ Alexa Fluor 488 staining based PCA analysis; assay type: functional, cell-based; conditions: dose 1-5 µM
Method in brief: as §3

SMILES | EC50 (T98 [2]) [µM] | Activity (T98 [4]) | other results
CN(C)C1CCN(CC#Cc2nn(C3CCCCC3)c3nc(NC(C)(C)C)ncc23)C1 (stereo not given) | 2.54 | – | Activity (E21 [1]): Dose-Dependent Effect; EC50 (U-87 MG [3]): 2.71 µM
CNc1ncc2c(C#CCN3CCCC(N(C)C)C3)nn(C3CCCC3)c2n1 (stereo not given) | – | Active | –
CNc1ncc2c(C#CCN3CCCCCC3)nn(CC3CCCC3)c2n1 | 4.6 | – | –
CCOC(=O)C1CCN(CC#Cc2nn(CC3CCCC3)c3nc(NC)ncc23)CC1 | – | Active | –
CCCNc1ncc2c(C#CCN3CCCC(N(C)C)C3)nn(CC3CCCC3)c2n1 (stereo not given) | < 4 | – | –
CNc1ncc2c(C#CCN3CCCC(N(C)C)C3)nn(CC3CCCC3)c2n1 (racemic) | 10.8 | – | EC50 (U-87 MG [3]): 5 µM
Cn1nnc2c(C(N)=O)ncn2c1=O | – | – | Activity (U-87 MG [5]): Active
CN(C)C1CCCN(CC#Cc2nn(CC3CCCC3)c3nc(NC(C)(C)C)ncc23)C1 (stereo not given) | < 4 | – | –
CN(C)C1CCN(CC#Cc2nn(C3CCCC3)c3nc(NCc4ccccc4)ncc23)C1 (stereo not given) | 2 | – | Activity (E57 [6]): Active; Activity (E57 [7]): Active; Activity (E21 [8]): Active; Activity (E31): Active; Activity (E21 [9]): Active
CN(C)C1CCCN(CC#Cc2nn(CC3CCCCC3)c3nc(NC(C)(C)C)ncc23)C1 (stereo not given) | – | Active | Activity (U-87 MG [5]): Active
CNc1ncc2c(C#CCN3CCCC(N(C)C)C3)nn(CC3CCCCC3)c2n1 (stereo not given) | – | Active | –
CN(C)C1CCCN(CC#Cc2nn(C3CCCCC3)c3nc(NC(C)(C)C)ncc23)C1 (stereo not given) | – | Active | Activity (U-87 MG [5]): Active
CNc1ncc2c(C#CCN3CCCC(N(C)C)C3)nn(C3CCCCC3)c2n1 (stereo not given) | – | Active | –
CNc1ncc2c(C#CCN3CCC(N(C)C)CC3)nn(CC3CCCC3)c2n1 | 14.8 | – | EC50 (U-87 MG [3]): 15.9 µM
CC1CCN(CC#Cc2nn(CC3CCCC3)c3ncnc(N)c23)CC1 | < 30 | – | EC50 (U-87 MG [3]): < 30 µM
CN(C)C1CCCN(CC#Cc2nn(C3CCCC3)c3nc(NC(C)(C)C)ncc23)C1 (stereo not given) | – | Active | Activity (U-87 MG [5]): Active; Activity (E21 [1]): Dose-Dependent Effect
CNc1ncc2c(C#CCN3CCC(NC(C)=O)CC3)nn(CC3CCCC3)c2n1 | – | Active | –
CCC(CC)Nc1ncc2c(C#CCN3CCCC(N(C)C)C3)nn(CC3CCCC3)c2n1 (stereo not given) | < 4 | – | Activity (E21 [1]): Dose-Dependent Effect
CN(C)C1CCCN(CC#Cc2nn(CC3CCCC3)c3nc(NCc4ccccc4)ncc23)C1 (stereo not given) | < 4 | – | –
CCOC(=O)N1CCN(CC#Cc2nn(CC3CCCC3)c3nc(NC)ncc23)CC1 | – | Active | –
